According to ChEMBL document CHEMBL1275434, “In vitro evaluation of CBR-2092, a novel rifamycin-quinolone hybrid antibiotic: studies of the mode of action in Staphylococcus aureus” (Antimicrob Agents Chemother, 2008):
Values after ≈ are worked out from the molar mass of the structure shown.

Legend:
Staphylococcus aureus [1] = assay: Activity at Staphylococcus aureus wild-type DNA topoisomerase 4 subunit ParC
Outline: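 Recombinant S. aureus topoisomerase IV (wild-type ParC with ParE; specific activity 25 to 30 U per μg). Stopped with SDS/proteinase K. Linear DNA quantified on gel; CC50 is the mean of two or more assays.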

Staphylococcus aureus [2] = assay: Activity at Staphylococcus aureus DNA topoisomerase 4 subunit ParC S80F mutant
Staphylococcus aureus [3] = assay: Activity at Staphylococcus aureus wild-type GyrA
Outline: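 Recombinant S. aureus gyrase (wild-type GyrA with His-tagged GyrB; 250 U per μg). SDS/proteinase K stop. Gel quantitation of linear cleavage product gave CC50, the mean of two or more assays.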

[4] = system: DNA gyrase subunit A (Staphylococcus aureus), P20831 [S84L]; assay: Activity at Staphylococcus aureus wild-type GyrA S84L mutant
Staphylococcus aureus [5] = assay: Antimicrobial activity against Staphylococcus aureus CB190 by broth microdilution method; type: functional
Staphylococcus aureus [6] = assay: Antimicrobial activity against Staphylococcus aureus CB811 harboring quinolone-resistant gyrA S84L mutant gene by broth microdilution method; type: functional
Outline: (§1)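 CLSI broth microdilution MIC in cation-adjusted Mueller-Hinton (MHII) broth supplemented with 0.002% (vol/vol) polysorbate 80, included to limit compound loss to plastic surfaces.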

Staphylococcus aureus [7] = assay: Antimicrobial activity against Staphylococcus aureus CB808 harboring quinolone-resistant parC S80F mutant gene by broth microdilution method; type: functional; outline: as §1
Staphylococcus aureus [8] = assay: Antimicrobial activity against Staphylococcus aureus CB814 harboring fluoroquinolone-resistant gyrA S84L and parC S80F mutant genes by broth microdilution method; type: functional; outline: as §1
Staphylococcus aureus [9] = assay: Antimicrobial activity against Staphylococcus aureus CB370 harboring rifampin-resistant rpoB H481Y mutant gene by broth microdilution method; type: functional; outline: as §1
Staphylococcus aureus [10] = assay: Antimicrobial activity against Staphylococcus aureus CB812 harboring rpo B H481Y and gyrA S84L mutant genes by broth microdilution method; type: functional; outline: as §1
Staphylococcus aureus [11] = assay: Antimicrobial activity against Staphylococcus aureus CB809 harboring rpoB H481Y and parC S80F mutant genes by broth microdilution method
Staphylococcus aureus [12] = assay: Antimicrobial activity against Staphylococcus aureus CB815 harboring rpoB H481Y, gyrA S84L and parC S80F mutant genes by broth microdilution method

Q: For `Cc1c(N2CC[C@@H](N)C2)c(F)cn2c(=O)c(C(=O)O)cc(C3CC3)c12`, which CC50 (Staphylococcus aureus [1]) is on record?
A: 60 nM

Q: What about the CC50 (Staphylococcus aureus [2]) of the same molecule?
A: 1100 nM

Q: And the CC50 (Staphylococcus aureus [3])?
A: 90 nM

Q: And the CC50 [4]?
A: 900 nM

Q: What about the MIC (Staphylococcus aureus [5]) of the same molecule?
A: 0.015 µg/mL (≈ 0.0434 µM)

Q: What about the MIC (Staphylococcus aureus [6]) of the same molecule?
A: 0.03 µg/mL (≈ 0.0869 µM)

Q: And the MIC (Staphylococcus aureus [7])?
A: 0.03 µg/mL (≈ 0.0869 µM)

Q: And the MIC (Staphylococcus aureus [8])?
A: 0.5 µg/mL (≈ 1.45 µM)

Q: What about the MIC (Staphylococcus aureus [9]) of the same molecule?
A: 0.015 µg/mL (≈ 0.0434 µM)

Q: What about the MIC (Staphylococcus aureus [10]) of the same molecule?
A: 0.03 µg/mL (≈ 0.0869 µM)

Q: What about the MIC (Staphylococcus aureus [11]) of the same molecule?
A: 0.03 µg/mL (≈ 0.0869 µM)

Q: And the MIC (Staphylococcus aureus [12])?
A: 0.25 µg/mL (≈ 0.724 µM)
